From ChEMBL document CHEMBL5058577, “EUbOPEN Chemogenomics Library 2 (Multiplex)” (2022)

Test system: HEK-293T
Assay: Multiplex assay against HEK293T
Assay type: toxicity, cell-based
Conditions: human
In short: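 Phenotypes for tubulin, mitochondrial mass and membrane permeability are expressed as per cents of healthy-nucleus cells. Cells were stained live at seeding with Hoechst33342, BioTracker Green Microtubule Cytoskeleton Dye, MitoTracker Red and Annexin V Alexa Fluor 680, then imaged after compound addition on a CQ1 microscope at 37°C and 5% CO2. Machine-learning gating in CellPathfinder separated Hoechst high-intensity objects from normal cells, divided normal cells by nuclear state (healthy, pyknosed, fragmented) and divided pyknosed cells into mitotic or apoptotic.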

[1] = 12 h, 1 µM, compound concentration 1 uM, replicate 1
[2] = 12 h, 1 µM, compound concentration 1 uM, replicate 2
[3] = 12 h, 10 µM, compound concentration 10 uM, replicate 1
[4] = 12 h, 10 µM, compound concentration 10 uM, replicate 2
[5] = 24 h, 1 µM, compound concentration 1 uM, replicate 1
[6] = 24 h, 1 µM, compound concentration 1 uM, replicate 2
[7] = 24 h, 10 µM, compound concentration 10 uM, replicate 1
[8] = 24 h, 10 µM, compound concentration 10 uM, replicate 2
[9] = 48 h, 1 µM, compound concentration 1 uM, replicate 1
[10] = 48 h, 1 µM, compound concentration 1 uM, replicate 2
[11] = 48 h, 10 µM, compound concentration 10 uM, replicate 1
[12] = 48 h, 10 µM, compound concentration 10 uM, replicate 2

In the case of C[C@H](NC(=O)c1c(C(F)F)nn(C)c1Oc1cccc(C(F)(F)F)c1)c1ccc(C(=O)O)cc1 [PALUPIPRANT], the “Population Apoptotic (%)” value [1] was 40%, the “Population Fragmented Nuclei (%)” value [1] was 6% and the “Population Healthy Nuclei (%)” value [1] was 80%. The “Population Hoechst High Intensity Objects (%)” value [1] was 7%, the “Population Membrane Permeable-Phenotype (%)” value [1] was 0% and the “Population Mitochondria Different-Phenotype (%)” value [1] was 44%. For the same compound, the “Population Mitotic Cells (%)” value [1] was 59%, the “Population Normal (%)” value [1] was 92% and the “Population Pyknosed Nuclei (%)” value [1] was 13%. For the same compound, the “Population Tubulin-Different-Phenotype (%)” value [1] was 28%, the “Total Cell Count” value [1] was 407 and the “Population Apoptotic (%)” value [2] was 27%. The “Population Healthy Nuclei (%)” value [2] was 83%, the “Population Hoechst High Intensity Objects (%)” value [2] was 5% and the “Population Mitochondria Different-Phenotype (%)” value [2] was 60%. The “Population Mitotic Cells (%)” value [2] was 72%, the “Population Normal (%)” value [2] was 94% and the “Population Pyknosed Nuclei (%)” value [2] was 10%. The “Total Cell Count” value [2] was 475, the “Population Apoptotic (%)” value [3] was 38% and the “Population Fragmented Nuclei (%)” value [3] was 7%. The “Population Healthy Nuclei (%)” value [3] was 76%, the “Population Hoechst High Intensity Objects (%)” value [3] was 7% and the “Population Membrane Permeable-Phenotype (%)” value [3] was 0%. The “Population Mitochondria Different-Phenotype (%)” value [3] was 55%, the “Population Mitotic Cells (%)” value [3] was 61% and the “Population Normal (%)” value [3] was 92%. For the same compound, the “Population Pyknosed Nuclei (%)” value [3] was 16%, the “Population Tubulin-Different-Phenotype (%)” value [3] was 40% and the “Total Cell Count” value [3] was 371. The “Population Apoptotic (%)” value [4] was 60%, the “Population Fragmented Nuclei (%)” value [4] was 5% and the “Population Healthy Nuclei (%)” value [4] was 77%. The “Population Hoechst High Intensity Objects (%)” value [4] was 10%, the “Population Mitochondria Different-Phenotype (%)” value [4] was 68% and the “Population Mitotic Cells (%)” value [4] was 40%. The “Population Normal (%)” value [4] was 89%, the “Population Pyknosed Nuclei (%)” value [4] was 17% and the “Population Tubulin-Different-Phenotype (%)” value [4] was 27%. For the same compound, the “Total Cell Count” value [4] was 293, the “Population Apoptotic (%)” value [5] was 36% and the “Population Fragmented Nuclei (%)” value [5] was 9%. For the same compound, the “Population Healthy Nuclei (%)” value [5] was 80%, the “Population Hoechst High Intensity Objects (%)” value [5] was 5% and the “Population Membrane Permeable-Phenotype (%)” value [5] was 1%. For the same compound, the “Population Mitochondria Different-Phenotype (%)” value [5] was 27%, the “Population Mitotic Cells (%)” value [5] was 63% and the “Population Normal (%)” value [5] was 94%. For the same compound, the “Population Pyknosed Nuclei (%)” value [5] was 10%, the “Population Tubulin-Different-Phenotype (%)” value [5] was 18% and the “Total Cell Count” value [5] was 527. For the same compound, the “Population Apoptotic (%)” value [6] was 46%, the “Population Fragmented Nuclei (%)” value [6] was 7% and the “Population Healthy Nuclei (%)” value [6] was 83%. The “Population Hoechst High Intensity Objects (%)” value [6] was 4%, the “Population Membrane Permeable-Phenotype (%)” value [6] was 0% and the “Population Mitochondria Different-Phenotype (%)” value [6] was 35%. The “Population Mitotic Cells (%)” value [6] was 53%, the “Population Normal (%)” value [6] was 95% and the “Population Pyknosed Nuclei (%)” value [6] was 9%. For the same compound, the “Population Tubulin-Different-Phenotype (%)” value [6] was 19%, the “Total Cell Count” value [6] was 604 and the “Population Apoptotic (%)” value [7] was 26%. The “Population Fragmented Nuclei (%)” value [7] was 9%, the “Population Healthy Nuclei (%)” value [7] was 74% and the “Population Hoechst High Intensity Objects (%)” value [7] was 3%. For the same compound, the “Population Membrane Permeable-Phenotype (%)” value [7] was 0%, the “Population Mitochondria Different-Phenotype (%)” value [7] was 46% and the “Population Mitotic Cells (%)” value [7] was 73%. For the same compound, the “Population Normal (%)” value [7] was 96%, the “Population Pyknosed Nuclei (%)” value [7] was 16% and the “Population Tubulin-Different-Phenotype (%)” value [7] was 29%. For the same compound, the “Total Cell Count” value [7] was 465, the “Population Apoptotic (%)” value [8] was 55% and the “Population Fragmented Nuclei (%)” value [8] was 7%. The “Population Healthy Nuclei (%)” value [8] was 79%, the “Population Hoechst High Intensity Objects (%)” value [8] was 7% and the “Population Mitochondria Different-Phenotype (%)” value [8] was 52%. The “Population Mitotic Cells (%)” value [8] was 44%, the “Population Normal (%)” value [8] was 92% and the “Population Pyknosed Nuclei (%)” value [8] was 13%. For the same compound, the “Population Tubulin-Different-Phenotype (%)” value [8] was 19%, the “Total Cell Count” value [8] was 353 and the “Population Apoptotic (%)” value [9] was 25%. The “Population Fragmented Nuclei (%)” value [9] was 13%, the “Population Healthy Nuclei (%)” value [9] was 79% and the “Population Hoechst High Intensity Objects (%)” value [9] was 2%. For the same compound, the “Population Membrane Permeable-Phenotype (%)” value [9] was 1%, the “Population Mitochondria Different-Phenotype (%)” value [9] was 17% and the “Population Mitotic Cells (%)” value [9] was 75%. For the same compound, the “Population Normal (%)” value [9] was 97%, the “Population Pyknosed Nuclei (%)” value [9] was 7% and the “Population Tubulin-Different-Phenotype (%)” value [9] was 13%. The “Total Cell Count” value [9] was 916, the “Population Apoptotic (%)” value [10] was 21% and the “Population Fragmented Nuclei (%)” value [10] was 14%. For the same compound, the “Population Healthy Nuclei (%)” value [10] was 78%, the “Population Hoechst High Intensity Objects (%)” value [10] was 4% and the “Population Membrane Permeable-Phenotype (%)” value [10] was 0%. For the same compound, the “Population Mitochondria Different-Phenotype (%)” value [10] was 18%, the “Population Mitotic Cells (%)” value [10] was 78% and the “Population Normal (%)” value [10] was 95%. For the same compound, the “Population Pyknosed Nuclei (%)” value [10] was 6%, the “Population Tubulin-Different-Phenotype (%)” value [10] was 9% and the “Total Cell Count” value [10] was 867. For the same compound, the “Population Apoptotic (%)” value [11] was 29%, the “Population Fragmented Nuclei (%)” value [11] was 18% and the “Population Healthy Nuclei (%)” value [11] was 75%. The “Population Hoechst High Intensity Objects (%)” value [11] was 1%, the “Population Membrane Permeable-Phenotype (%)” value [11] was 1% and the “Population Mitochondria Different-Phenotype (%)” value [11] was 24%. The “Population Mitotic Cells (%)” value [11] was 70%, the “Population Normal (%)” value [11] was 98% and the “Population Pyknosed Nuclei (%)” value [11] was 6%. The “Population Tubulin-Different-Phenotype (%)” value [11] was 16%, the “Total Cell Count” value [11] was 821 and the “Population Apoptotic (%)” value [12] was 28%. For the same compound, the “Population Fragmented Nuclei (%)” value [12] was 15%, the “Population Healthy Nuclei (%)” value [12] was 77% and the “Population Hoechst High Intensity Objects (%)” value [12] was 3%. For the same compound, the “Population Membrane Permeable-Phenotype (%)” value [12] was 0%, the “Population Mitochondria Different-Phenotype (%)” value [12] was 28% and the “Population Mitotic Cells (%)” value [12] was 71%. For the same compound, the “Population Normal (%)” value [12] was 96%, the “Population Tubulin-Different-Phenotype (%)” value [12] was 17% and the “Total Cell Count” value [12] was 554.
